Publication PMC3746001 (ACS chemical biology, 2013)
Read-outs that look alike come from different tables or passages of the source.

Key:
hpol ι = molecular target: T1, hpol ι (Homo sapiens, UniProt Q9UNA4); assay: Fluorescence-based polymerase assay, hpol ι; type: biochemical
T1 sequence (Q9UNA4 26-446): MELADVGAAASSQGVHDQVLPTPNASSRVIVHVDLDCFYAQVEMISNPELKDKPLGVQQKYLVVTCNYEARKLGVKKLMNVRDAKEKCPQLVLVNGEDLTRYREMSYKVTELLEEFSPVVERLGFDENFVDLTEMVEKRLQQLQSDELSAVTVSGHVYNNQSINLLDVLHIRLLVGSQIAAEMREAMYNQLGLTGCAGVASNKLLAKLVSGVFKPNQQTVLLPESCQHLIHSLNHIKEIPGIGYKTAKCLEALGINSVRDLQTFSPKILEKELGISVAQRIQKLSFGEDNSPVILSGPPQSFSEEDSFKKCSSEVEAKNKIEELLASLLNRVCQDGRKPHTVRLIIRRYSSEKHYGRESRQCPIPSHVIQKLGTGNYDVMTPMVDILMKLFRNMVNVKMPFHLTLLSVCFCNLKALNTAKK

hpol η = assay: Steady-state kinetic analysis of hpol η activity in the presence of inhibitor; type: biochemical, human; conditions: for kcat: varying dTTP
In short: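 Recombinant hpol η (His/GST-tagged in E. coli BL21(DE3), nickel then GST affinity, GST cleaved) in the fluorescence strand-displacement assay (TAMRA-labelled displaced strand), in 50 mM Tris pH 8.0, 40 mM NaCl, 2 mM DTT, 0.01% Tween-20. dTTP was 1–100 µM and inhibitor 0 or 1–50 µM. RFU were converted to product, linear velocities fit to a hyperbola and corrected for enzyme concentration to give kcat and Km,dTTP.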

hetero-dimeric hpol γ = molecular target: T2, hetero-dimeric hpol γ (Homo sapiens, UniProt P54098); assay: Fluorescence-based polymerase assay, hpol γ; type: biochemical
T2 sequence (P54098 1-1239): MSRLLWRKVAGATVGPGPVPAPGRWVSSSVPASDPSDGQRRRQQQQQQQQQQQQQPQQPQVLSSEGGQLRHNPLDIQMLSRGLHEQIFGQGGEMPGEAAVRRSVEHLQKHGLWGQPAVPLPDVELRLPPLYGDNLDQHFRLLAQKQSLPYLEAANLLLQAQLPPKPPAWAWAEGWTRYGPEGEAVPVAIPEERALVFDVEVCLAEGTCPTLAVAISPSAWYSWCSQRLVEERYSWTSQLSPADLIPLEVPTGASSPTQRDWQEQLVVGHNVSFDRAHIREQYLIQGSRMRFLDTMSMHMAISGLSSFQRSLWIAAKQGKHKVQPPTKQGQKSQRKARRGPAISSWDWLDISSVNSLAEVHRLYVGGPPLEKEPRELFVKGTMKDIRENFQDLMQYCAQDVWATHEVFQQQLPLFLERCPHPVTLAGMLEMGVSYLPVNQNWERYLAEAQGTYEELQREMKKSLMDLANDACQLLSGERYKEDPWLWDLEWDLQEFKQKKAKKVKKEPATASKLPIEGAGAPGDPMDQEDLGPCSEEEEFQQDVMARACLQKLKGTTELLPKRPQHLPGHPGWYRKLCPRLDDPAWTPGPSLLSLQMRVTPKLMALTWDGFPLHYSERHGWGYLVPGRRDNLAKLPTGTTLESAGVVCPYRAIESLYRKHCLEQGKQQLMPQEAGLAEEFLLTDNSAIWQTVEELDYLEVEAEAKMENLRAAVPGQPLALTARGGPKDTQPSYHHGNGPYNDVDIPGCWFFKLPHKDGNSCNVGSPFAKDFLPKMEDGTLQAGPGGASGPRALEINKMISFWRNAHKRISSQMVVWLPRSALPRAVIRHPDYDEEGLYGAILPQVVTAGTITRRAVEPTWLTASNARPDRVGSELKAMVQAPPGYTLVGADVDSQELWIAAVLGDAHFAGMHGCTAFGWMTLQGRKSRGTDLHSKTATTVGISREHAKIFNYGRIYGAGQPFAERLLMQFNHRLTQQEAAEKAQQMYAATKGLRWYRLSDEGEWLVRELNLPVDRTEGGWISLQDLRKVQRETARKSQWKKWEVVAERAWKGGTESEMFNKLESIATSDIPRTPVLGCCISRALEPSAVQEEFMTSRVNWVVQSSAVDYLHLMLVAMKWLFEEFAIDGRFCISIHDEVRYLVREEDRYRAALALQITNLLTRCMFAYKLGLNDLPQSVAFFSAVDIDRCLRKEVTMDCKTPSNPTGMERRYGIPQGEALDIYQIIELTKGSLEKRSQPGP
T2 sequence (Q9UHN1 26-485 partner limits assumed): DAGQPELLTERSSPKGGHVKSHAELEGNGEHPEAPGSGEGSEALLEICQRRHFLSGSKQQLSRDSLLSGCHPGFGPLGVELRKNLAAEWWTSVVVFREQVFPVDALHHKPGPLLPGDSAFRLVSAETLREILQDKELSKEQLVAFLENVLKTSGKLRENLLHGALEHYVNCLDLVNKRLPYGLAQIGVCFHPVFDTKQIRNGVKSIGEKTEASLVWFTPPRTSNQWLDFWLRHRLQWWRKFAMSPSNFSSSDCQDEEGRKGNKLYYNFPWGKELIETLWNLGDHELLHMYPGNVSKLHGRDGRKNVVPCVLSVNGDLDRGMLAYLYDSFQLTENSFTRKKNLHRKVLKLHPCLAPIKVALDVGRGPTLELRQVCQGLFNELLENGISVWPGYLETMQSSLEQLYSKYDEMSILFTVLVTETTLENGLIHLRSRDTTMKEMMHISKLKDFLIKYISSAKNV

## O=C1NC(=S)NC(=O)C1=Cc1cn(C(=O)c2ccccc2Br)c2ccc(Cl)cc12 [ITBA-12, 5-((1-(2-bromobenzoyl)-5-chloro-1H-indol-3-yl)methylene)-2-thioxodihydropyrimidine-4,6(1H,5H)-dione]
Hpol ι
  IC50: ~80 µM
Hpol η; read-out: Km,dTTP, varying dTTP, [ITBA-12] 1 μM
  Km: 6.7 ± 0.9 µM
Hpol η; read-out: Km,dTTP, varying dTTP, [ITBA-12] 10 μM
  Km: 7.6 ± 1 µM
Hpol η; read-out: Km,dTTP, varying dTTP, [ITBA-12] 20 μM
  Km: 8.5 ± 1.4 µM
Hpol η; read-out: Km,dTTP, varying dTTP, [ITBA-12] 40 μM
  Km: 15 ± 2 µM
Hpol η; read-out: Km,dTTP, varying dTTP, [ITBA-12] 50 μM
  Km: 26.7 ± 5.6 µM
Hpol η; [ITBA-12] 1 μM
  kcat: 0.065 ± 0.0017 s⁻¹
Hpol η; [ITBA-12] 10 μM
  kcat: 0.0717 ± 0.0017 s⁻¹
Hpol η; [ITBA-12] 20 μM
  kcat: 0.0667 ± 0.0033 s⁻¹
Hpol η; [ITBA-12] 40 μM
  kcat: 0.07 ± 0.0033 s⁻¹
Hpol η; [ITBA-12] 50 μM
  kcat: 0.0583 ± 0.005 s⁻¹
hetero-dimeric hpol γ
  IC50: 49 ± 6 µM
